Assay outcomes (PubChem)
EphB4 antag: antagonists of human EphB4-ephrin-B2 interaction; EphB4 LBD / TNYL-RAW-Alexa532 peptide, fluorescence polarization; inhibition, % at 7 µM; hit rate 0.15% among 97,000; AID 720;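 active means inhibition above the screen-wide mean inhibition plus 3 SD, cut at about 15% in these data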;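 further: 0% = DMSO wells and 100% = excess unlabeled TNYL-RAW peptide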
Rev-RRE block: disrupts HIV-1 Rev binding to RRE RNA; P05866; AID 704; hit rate 0.79% among 97,000; Rev peptide-RRE RNA binding, FRET; inhibition, % at 8 µM;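 active means inhibition above the screen-wide mean plus 3 SD, cut at about 35% in these data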;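 further: 0% = median DMSO wells and 100% = median Neomycin B control wells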
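Assay system: Rev peptide and RRE RNA, both fluorescently labelled; times: 5 min preincubation and 15 min binding, 25 °C; detection: FRET, ex 480 nm, em 540 and 671 nm; read-out basis: % inhibition from 671/540 nm acceptor-to-donor ratio, scaled between controls; benchmarks: DMSO low control, neomycin B high control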
Cav3 T inh: human Cav3.2 channel inhibition, primary screen; B-score at 10 µM; AID 449739; hit rate 4% among 100,000; Cav3.2-expressing cells, Fluo-4 calcium fluorescence FDSS; hits give low values;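 active means single-dose well whose peak fluorescence ratio is a statistical outlier from its plate by either plate-standardised score or position-corrected B-score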
DAT uptake mod: modulates human dopamine transporter uptake under cocaine | Q01959 | LLC-PK1 hDAT cells, [14C]-dopamine uptake with cocaine IC80; actives deviate in either direction | B-score at 10 µM | hit rate 1.3% among 110,000 | AID 449768;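 active means Z score or B-score, a plate-position-corrected score, falls beyond the plate's 99.7% confidence bounds, in either direction; inactive means both scores lie inside the 99.7% bounds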;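 further: scored against the spread of the other compound wells on the same plate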
Target sequence (Q01959 whole entry, looked up): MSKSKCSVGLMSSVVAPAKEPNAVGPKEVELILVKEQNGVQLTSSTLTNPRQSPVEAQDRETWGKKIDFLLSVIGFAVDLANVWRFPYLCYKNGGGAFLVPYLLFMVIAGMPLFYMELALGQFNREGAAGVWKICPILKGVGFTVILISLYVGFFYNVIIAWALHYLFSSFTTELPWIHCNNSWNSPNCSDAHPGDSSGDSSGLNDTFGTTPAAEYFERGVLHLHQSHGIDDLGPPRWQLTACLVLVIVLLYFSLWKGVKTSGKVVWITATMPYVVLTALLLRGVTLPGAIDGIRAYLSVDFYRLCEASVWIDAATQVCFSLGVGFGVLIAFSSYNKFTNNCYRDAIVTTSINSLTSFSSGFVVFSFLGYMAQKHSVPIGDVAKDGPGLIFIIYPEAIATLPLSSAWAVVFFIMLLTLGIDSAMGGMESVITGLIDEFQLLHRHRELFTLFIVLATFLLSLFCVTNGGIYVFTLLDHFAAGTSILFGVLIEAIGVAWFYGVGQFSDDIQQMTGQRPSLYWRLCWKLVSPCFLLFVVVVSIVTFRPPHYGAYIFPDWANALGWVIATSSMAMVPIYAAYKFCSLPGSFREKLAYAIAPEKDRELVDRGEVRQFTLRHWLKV
Numbers without * were called inactive; [ ] = remark or other dose. Most compounds without a hit are left out; they make up all but 5.4% or so of the library.

For Cc1nn(Cc2ccccc2)c(C)c1C(=O)OCC(=O)c1cc(C)n(C2CC2)c1C the results were EphB4 antag 3.7, Rev-RRE block 1.2, Cav3 T inh -4.75* and DAT uptake mod 1.35.
For O=C(O)c1ccccc1C1=Nc2ccc(O)cc2Oc2cc(O)ccc21 the results were EphB4 antag -3.8, Rev-RRE block 77.5*, Cav3 T inh -9.2* and DAT uptake mod -0.912.
`Nc1c(N2CCCC2)cc(Cl)c2nonc12` gave EphB4 antag -0.5, Rev-RRE block 40.5*, Cav3 T inh -0.808 and DAT uptake mod -2.18.
N#C/C(=C/c1ccc(N2CCCCC2)o1)c1cccc(F)c1 was read as EphB4 antag -6.7, Rev-RRE block 98.7*[fluorescence artefact?], Cav3 T inh -5.6* and DAT uptake mod -0.00732.
Screening N#C/C(=C/c1ccc(N2CCCCCC2)o1)c1ccc(Cl)cc1 returned EphB4 antag -2.2, Rev-RRE block 96.6*[fluorescence artefact?], Cav3 T inh -5.72* and DAT uptake mod -0.819.
`O=C(COc1ccc2ccccc2c1)Nc1cccc2cccnc12` gave EphB4 antag 1.5, Rev-RRE block 13.5, Cav3 T inh -1.35 and DAT uptake mod -7.56*.
Screening Clc1ccc(-c2ccc(/C=N/Nc3cc(N4CCOCC4)nc(N4CCOCC4)n3)o2)cc1 returned EphB4 antag 1.5, Rev-RRE block -9.9, Cav3 T inh 0.208 and DAT uptake mod 0.421.
For Cc1ccc(S(=O)(=O)N(CC(=O)NCCSCc2ccco2)c2cc(C)ccc2C)cc1 the results were EphB4 antag -2.8, Rev-RRE block -2.3, Cav3 T inh -6.74* and DAT uptake mod -0.233.
CCn1c(=S)sc2c(=O)[nH]c(C)nc21 was read as EphB4 antag 0.9, Rev-RRE block 4.7, Cav3 T inh 0.836 and DAT uptake mod -9.03*.
Screening COc1ccc2nc(N3CCC(O)CC3)c(C#N)cc2c1 returned EphB4 antag -2.4, Rev-RRE block 37.2*, Cav3 T inh 0.091 and DAT uptake mod -0.173.
For COc1cccc(CSc2nc3sc(C)c(C)c3c(=O)n2Cc2ccco2)c1 the results were EphB4 antag 1.7, Rev-RRE block 5.2, Cav3 T inh -3.45 and DAT uptake mod -0.19.
`CS(=O)(=O)c1sc2nc(-c3cccs3)cc(-c3ccccc3)c2c1N` gave EphB4 antag -3.0, Rev-RRE block 36.0*, Cav3 T inh -1.52 and DAT uptake mod 0.145.
`Cc1ccc(N(Cc2ccc([N+](=O)[O-])cc2)C(=O)c2ccco2)cc1` gave EphB4 antag -3.4, Rev-RRE block 11.8, Cav3 T inh -6.71* and DAT uptake mod -0.584.
Screening O=C(CCc1ccc(Oc2cc([N+](=O)[O-])cc([N+](=O)[O-])c2)cc1)N1CCCCC1 returned EphB4 antag 1.1, Rev-RRE block 8.4, Cav3 T inh -1.31 and DAT uptake mod 1.65.
Screening C=CCn1c(SCC(=O)OC)nc2sc3c(c2c1=O)CCN(C)C3 returned EphB4 antag 3.3, Rev-RRE block 14.3, Cav3 T inh 1.4 and DAT uptake mod 0.00827.
`COc1ccc(OC)c(CNC(=O)CCN2C(=O)COc3ccccc32)c1` gave EphB4 antag 2.7, Rev-RRE block 4.2, Cav3 T inh 0.515 and DAT uptake mod 1.62*.
For CC(=NC1CCCCC1)C1=C(O)c2ccccc2C1=O the results were EphB4 antag -0.9, Rev-RRE block 5.2, Cav3 T inh -2.36 and DAT uptake mod 2.01*.
For Cc1c(Br)c([N+](=O)[O-])nn1C(C)C(=O)Nc1ccc2c(c1)OCO2 (stereo unspecified) the results were EphB4 antag -6.8, Rev-RRE block 0.9, Cav3 T inh -0.41 and DAT uptake mod -0.232.
`CCOc1cc(S(=O)(=O)NCC2OCCc3ccccc32)c(OCC)cc1-n1cnnn1` (stereo unspecified) gave Cav3 T inh 0.705 and DAT uptake mod 0.386.
Screening O=C(CN(Cc1ccc2c(c1)OCO2)C(=O)CSc1nc2ccccc2o1)NC1CCCCC1 returned EphB4 antag 14.7, Rev-RRE block 6.3, Cav3 T inh -3.93* and DAT uptake mod -0.827.
O=C(Nc1nnc(-c2ccc3c(c2)CCCC3)o1)c1ccccc1Cl was read as EphB4 antag 5.0, Rev-RRE block 7.3 and DAT uptake mod 0.0904.
`Cc1cc(C(=O)CN2C(=O)NC(c3ccccc3)(c3ccccc3)C2=O)c(C)n1Cc1ccco1` gave EphB4 antag 1.8, Rev-RRE block 2.6, Cav3 T inh -8.6* and DAT uptake mod 0.0813.
For CCCCNC(=O)C1CCCN1C(=O)Nc1ccccc1 (stereo unspecified) the results were EphB4 antag -2.6, Rev-RRE block 1.3, Cav3 T inh -0.34 and DAT uptake mod 0.718.
`N#C/C(=C\c1cn(-c2ccccc2)nc1-c1cccnc1)c1nnc2n1CCCCC2` gave EphB4 antag 3.2, Rev-RRE block 8.6, Cav3 T inh 0.996 and DAT uptake mod 1.14.
CCN(CC)c1ccc(C=Nc2ccc(C)cc2)c(O)c1 was read as EphB4 antag -9.9, Rev-RRE block 6.0, Cav3 T inh -2.21 and DAT uptake mod -0.746.
Screening O=C1NCCc2cc3c(cc21)OCO3 returned EphB4 antag 2.1, Rev-RRE block 9.8, Cav3 T inh 0.68 and DAT uptake mod 0.0705.
`Cc1[nH]nc2c1C(c1ccc(-c3ccccc3C#N)o1)C(C#N)=C(N)O2` (stereo unspecified) gave EphB4 antag 0.9, Rev-RRE block 9.4, Cav3 T inh -4.41* and DAT uptake mod 1.15.
Screening O=C1Nc2ccccc2C12Nc1ccccc1-c1nc3ccccc3n12 (stereo unspecified) returned EphB4 antag -4.6, Rev-RRE block 8.1, Cav3 T inh -4.8* and DAT uptake mod 0.516.
COc1ccc(CCN2C(=O)c3[nH]nc(-c4ccccc4O)c3C2c2cccc(O)c2)cc1OC (stereo unspecified) was read as EphB4 antag -6.6, Rev-RRE block 13.9, Cav3 T inh -3.26 and DAT uptake mod 2.71*.
Screening CC1CCN(S(=O)(=O)c2ccc3ncn(CC(=O)N(C)Cc4ccccc4)c(=O)c3c2)CC1 returned EphB4 antag -11.6, Rev-RRE block 1.4, Cav3 T inh -4.64* and DAT uptake mod 0.0707.
Screening CSC(=NNC(=O)c1ccc(O)cc1)SC returned EphB4 antag -2.5, Rev-RRE block 8.4, Cav3 T inh -0.0596 and DAT uptake mod 0.392.
NNC(=O)c1ccccc1CO was read as Cav3 T inh -1.7 and DAT uptake mod 0.508.
`CC(C)C(c1nnnn1Cc1ccccc1)N(Cc1ccco1)Cc1cccs1` (stereo unspecified) gave EphB4 antag -8.9, Rev-RRE block 3.2, Cav3 T inh -0.974 and DAT uptake mod 0.139.
COc1ccc2[nH]c(C)c(C(=O)CN3CCOCC3)c2c1 was read as EphB4 antag 1.0, Rev-RRE block 9.8 and DAT uptake mod -2.97*.
`CCCc1cc(=O)n2[nH]c(C)c(-c3ccccc3)c2n1` gave Cav3 T inh 0.753 and DAT uptake mod 0.81.
For O=C(NCC1CC1)c1ccc(Nc2nc3ccc(Br)cc3[nH]2)cc1 the results were EphB4 antag -6.4, Rev-RRE block 9.6, Cav3 T inh -0.0862 and DAT uptake mod 1.56.
